Bioassay records from PubChem.
In the library only some 2.5% were active in any assay of this set; here they are far more common.
FLuc inh counter = Photinus pyralis luciferase inhibition counter-screen. P08659. AID 1006. inhibition, % at 10 µM. 200,000 tested, 1.5% active. ATPLite firefly luciferase biochemical luminescence, 10 min;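 active = inhibition above about 50% when tested at 10 µM, limit read from the data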
Target sequence (P08659 whole entry, looked up): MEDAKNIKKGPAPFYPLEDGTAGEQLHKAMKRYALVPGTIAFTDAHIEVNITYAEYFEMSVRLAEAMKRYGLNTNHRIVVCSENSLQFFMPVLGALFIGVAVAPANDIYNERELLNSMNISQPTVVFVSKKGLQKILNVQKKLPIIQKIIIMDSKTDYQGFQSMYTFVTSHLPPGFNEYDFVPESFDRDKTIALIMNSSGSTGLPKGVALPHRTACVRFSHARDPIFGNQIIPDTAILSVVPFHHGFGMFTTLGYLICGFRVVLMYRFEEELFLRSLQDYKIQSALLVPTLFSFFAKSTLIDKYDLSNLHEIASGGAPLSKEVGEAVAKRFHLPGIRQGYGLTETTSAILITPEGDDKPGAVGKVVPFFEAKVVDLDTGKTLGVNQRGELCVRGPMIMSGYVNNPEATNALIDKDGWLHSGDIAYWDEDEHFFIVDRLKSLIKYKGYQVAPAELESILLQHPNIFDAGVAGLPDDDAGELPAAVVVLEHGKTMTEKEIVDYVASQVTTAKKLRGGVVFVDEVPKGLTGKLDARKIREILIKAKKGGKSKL
PMI act = increases human mannose-6-phosphate isomerase activity | activation factor at 20 µM | AID 1214 | purified human PMI, coupled resazurin fluorescence, 20 min; active compounds read high; 1 = vehicle control, 0 substrate-free wells | 190,000 tested, 0.005% active | P34949;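 active = activation factor of 2 or more at 20 µM, relative to plate controls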
Diaph act CS = diaphorase activation or chemical reduction counter-screen | Diaphorase/resazurin coupled assay, resorufin fluorescence, 16 min; active compounds read high; 1 = vehicle wells, 0 = NADH-free wells | activation factor at 20 µM | 190,000 tested, 0.005% active;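 active = diaphorase activity raised at least twofold by the compound at 20 µM; inactive = activation factor below 2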
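Test system: Clostridium kluyveri diaphorase, purified enzyme. Buffer or medium: 50 mM HEPES pH 7.4 buffer plus MgCl2 and Tween 20. Also added: 0.114 mM NADH and 0.1 mM resazurin, final amounts. Dosing: compound 20 µM once, DMSO 1%. Schedule: 16 min enzyme reaction, ambient temperature. Detection: fluorescence of resorufin, 544 nm excitation, 590 nm emission.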
FLuc stim CS = affects firefly luciferase, flagging false hits in luciferase stimulation screens | activation factor at 10 µM | P08659 | 200,000 tested, under 10 active | AID 1027 | ATPlite luciferase biochemical, luminescence, 10 min; 0 = ATP-free wells, 1 = DMSO control;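 active = luciferase activation factor, scaled between plate controls, of at least 2 with compound at 10 µM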
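Assay system: Luciferase/luciferin reagent mix; Medium: PBS as buffer for the ATP substrate; Dosing: test compounds dosed from 2 mM stocks in 100% DMSO; Times: 10 min, room temperature; Signal: luminescence from luciferase reaction; Read-out: luciferase activation; Controls: No-ATP low control, compound-free enzyme-plus-ATP high control.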
PMI act satM6P = increases human PMI activity with near-saturating mannose 6-phosphate; P34949; coupled PMI enzyme assay, resazurin fluorescence, 20 min; active compounds read high; 1 = untreated enzyme, 0 = substrate-free blank; activation factor at 20 µM; 190,000 tested, 0.34% active; AID 1216;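 active = activation factor of 2 or more at 20 µM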
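assay system = human phosphomannose isomerase with PGI, G6PDH, diaphorase coupling enzymes | quantity = 15 ng/mL PMI | incubation = enzyme reaction with compound 20 min at room temperature | medium = HEPES pH 7.4 buffer with MgCl2 and Tween-20 | compound dosing = one concentration, 20 µM, in 1% DMSO | measured by = Diaphorase-driven resazurin-to-resorufin fluorescence, excitation 544, emission 590 nm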
Diaphorase inh = counter-screen for diaphorase-based assays: diaphorase inhibitors and chemical oxidizers | diaphorase resazurin-to-resorufin fluorescence, NADH, 16 min; bacterial (C. kluyveri) enzyme, not human | inhibition, % at 20 µM | 190,000 tested, 0.69% active;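 active = primary screen inhibition at 20 µM above a set limit, cut at about 50% in these data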;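 note: plate controls were DMSO with full reaction for no effect and wells lacking NADH for full effect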
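System: Diaphorase enzyme from Clostridium kluyveri | Amount: Enzyme working solution with 0.14 U/mL diaphorase | Benchmarks: No-NADH positive control and DMSO neutral control | Signal: Fluorescence of resorufin formed from resazurin, Ex 544/Em 590 nm | Schedule: 16-min room-temperature incubation before reading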
An asterisk follows results filed as active.

Screening Cc1cc(O)c(/C=N/Nc2ccc(F)cc2)c(=O)o1 returned FLuc inh counter 68*, PMI act 1.7, Diaph act CS 0.5, FLuc stim CS 0.3, PMI act satM6P 2.3* and Diaphorase inh 48.
For Cc1ccc(S(=O)(=O)N2CCOCC2)cc1C(=O)NCCN1C(=O)S/C(=C\c2ccccc2Cl)C1=O the results were FLuc inh counter -6, PMI act 1, Diaph act CS 0.7, FLuc stim CS 1.1, PMI act satM6P 0.9 and Diaphorase inh 26.
`CC(C)c1ccc(/C=C/c2ccc(=O)n(C)n2)cc1` gave FLuc inh counter 83*, PMI act 1, Diaph act CS 0.8, FLuc stim CS 0.2, PMI act satM6P 1 and Diaphorase inh 18.
Screening O=C(Nc1nc2ccccc2[nH]1)c1ccccc1 returned FLuc inh counter 88*, PMI act 0.8, Diaph act CS 0.8, FLuc stim CS 0.1, PMI act satM6P 0.9 and Diaphorase inh 19.
Cc1ccc(S(=O)(=O)NNc2ccccc2)c(C)c1 was read as FLuc inh counter -2, PMI act 1.7, Diaph act CS 1, FLuc stim CS 1, PMI act satM6P 2.7* and Diaphorase inh 3.
Screening O=C(Nc1cccnc1)c1cc(-c2cccs2)on1 returned FLuc inh counter 39, PMI act 1, Diaph act CS 1, FLuc stim CS 0.6, PMI act satM6P 1 and Diaphorase inh 4.
Screening COc1cc([N+](=O)[O-])cc2sc(NC(=O)c3c(F)cccc3F)nc12 returned FLuc inh counter 6, PMI act 1.2, Diaph act CS 1, FLuc stim CS 0.9, PMI act satM6P 0.8 and Diaphorase inh -2.
For C=CCn1c(SCC(=O)Nc2ncc(Cc3ccc(C)c(Cl)c3)s2)nnc1-c1ccncc1 the results were FLuc inh counter -3, PMI act 0.8, Diaph act CS 0.9, FLuc stim CS 1, PMI act satM6P 0.9 and Diaphorase inh 10.
`COc1ccc(N/C(=C(/C(Cl)=C(Cl)Cl)[N+](=O)[O-])n2nnc3ccccc32)cc1` gave FLuc inh counter -5, PMI act 1.5, Diaph act CS 0.7, FLuc stim CS 1, PMI act satM6P 1.8 and Diaphorase inh 29.
For O=C(NCc1ccc(Cl)cc1)c1cc2ccccn2n1 the results were FLuc inh counter 0, PMI act 1, Diaph act CS 0.8, FLuc stim CS 1, PMI act satM6P 1 and Diaphorase inh 15.
`O=C(c1ccccc1)c1cnc(-c2ccccc2)s1` gave FLuc inh counter 55*, PMI act 1, Diaph act CS 0.8, FLuc stim CS 0.5, PMI act satM6P 0.8 and Diaphorase inh 20.
For O=C(COc1ccc(CO)cc1)Nc1ccc(F)cc1 the results were FLuc inh counter -3, PMI act 1, Diaph act CS 1, FLuc stim CS 1, PMI act satM6P 1 and Diaphorase inh 3.
For Cc1ccc(/C=N/Nc2cccc(C(=O)O)c2)s1 the results were FLuc inh counter 23, PMI act 1.5, Diaph act CS 0.9, FLuc stim CS 0.8, PMI act satM6P 1.4 and Diaphorase inh 7.
`O=C(Nc1nnc(-c2ccccc2Cl)o1)c1ccco1` gave FLuc inh counter 66*, PMI act 0.8, Diaph act CS 0.8, FLuc stim CS 0.3, PMI act satM6P 0.9 and Diaphorase inh 20.
`c1ccc(-c2cnc(-c3ccccc3)nc2)cc1` gave FLuc inh counter 66*, PMI act 1, Diaph act CS 0.9, FLuc stim CS 0.3, PMI act satM6P 1 and Diaphorase inh 8.
Screening Cc1cc(C(=O)N/N=C2\CC(=O)c3ccccc32)c(C)n1-c1ccccc1 returned FLuc inh counter 60*, PMI act 1.1, Diaph act CS 0.8, FLuc stim CS 0.4, PMI act satM6P 0.6 and Diaphorase inh 22.
`CCOC(=O)C1=C(C)Nc2ccccc2N=C1NC(=O)Cc1ccc(OC)cc1` gave FLuc inh counter -5, PMI act 1, Diaph act CS 1, FLuc stim CS 1.1, PMI act satM6P 1 and Diaphorase inh 2.
